Compound activity (PubChem BioAssay)
A selection: hits, their analogues and other compounds. The true share with any hit is near 2%.
NR2E3 ag-1 – NR2E3 agonists in two-hybrid cells, primary screen, cell-based, luminescence, CHO-S, Gal4-NCOR/VP16-NR2E3 | AID 602229, 2012 | Photoreceptor-specific nuclear receptor (Homo sapiens), Q9Y5X4 | 360,000 compounds, 0.35% hits | luciferase | inhibition of corepressor binding, % at 3.98 µM;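 active means inhibition above the mean of all tested compounds plus 3 SD, cut at about 70% in these data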;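 further: 0% = DMSO with NR2E3 transfected cells and 100% = cells lacking NR2E3 construct; higher means lower luciferase signal from less NR2E3 corepressor binding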
Neddylation inh – inhibitors of cullin neddylation, primary screen, biochemical, TR-FRET, uHTS, NAE and Ubc12. NEDD8-conjugating enzyme Ubc12 (Homo sapiens) + NEDD8-activating enzyme E1 regulatory …. calls only at 25 µM. 360,000 compounds, 0.58% hits; in the data active means inhibition above about 36%
NR2E3 ag-2 – inhibitors of NR2E3-RetCOR corepressor binding, primary screen, NR2E3 agonist project, biochemical, TR-FRET, GST-NR2E3, biotin-RetCOR | 320,000 compounds, 0.12% hits | Photoreceptor-specific nuclear receptor (Homo sapiens), Q9Y5X4 | inhibition of corepressor binding, % at 4.78 µM | 1536-well;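 active means percent inhibition above the cutoff of mean plus 3 SD of all tested compounds, set per screening campaign, cut at about 20% in these data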;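 further: 0% = DMSO wells and 100% = biotin wells as full block of FRET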
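Material: NR2E3–RetCOR corepressor complex | Quantity: 1.35 nM GST-tagged NR2E3 final | Schedule: 5 h at 4 °C | Replication: Singlicate compound wells | Reagent: RetCOR corepressor, biotinylated, 7 nM | Controls: Biotin wells as high control, 0.6% DMSO wells as low control | Signal: TR-FRET, Eu(K)-anti-GST donor, streptavidin-D2 acceptor, ex 340, em 617/671 nm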
NR1D1 modulator – modulators of Rev-erb alpha DNA binding, primary screen, biochemical, FITC-DNA, fluorescence polarization, uHTS | Nuclear receptor subfamily 1 group D member 1 (Homo sapiens), P20393 | Rev-erbα–FITC-DNA binding, 90 min | activity, % at 10 µM | 370,000 compounds, 0.79% hits | AID 1259318, 2017;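 active means activity above about 14%, limit read from the data; passing the limit was not always enough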;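 further: 0% = DMSO wells with 35 nM protein and 100% = DMSO wells with 750 nM protein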
Target sequence (P20393 whole entry, looked up): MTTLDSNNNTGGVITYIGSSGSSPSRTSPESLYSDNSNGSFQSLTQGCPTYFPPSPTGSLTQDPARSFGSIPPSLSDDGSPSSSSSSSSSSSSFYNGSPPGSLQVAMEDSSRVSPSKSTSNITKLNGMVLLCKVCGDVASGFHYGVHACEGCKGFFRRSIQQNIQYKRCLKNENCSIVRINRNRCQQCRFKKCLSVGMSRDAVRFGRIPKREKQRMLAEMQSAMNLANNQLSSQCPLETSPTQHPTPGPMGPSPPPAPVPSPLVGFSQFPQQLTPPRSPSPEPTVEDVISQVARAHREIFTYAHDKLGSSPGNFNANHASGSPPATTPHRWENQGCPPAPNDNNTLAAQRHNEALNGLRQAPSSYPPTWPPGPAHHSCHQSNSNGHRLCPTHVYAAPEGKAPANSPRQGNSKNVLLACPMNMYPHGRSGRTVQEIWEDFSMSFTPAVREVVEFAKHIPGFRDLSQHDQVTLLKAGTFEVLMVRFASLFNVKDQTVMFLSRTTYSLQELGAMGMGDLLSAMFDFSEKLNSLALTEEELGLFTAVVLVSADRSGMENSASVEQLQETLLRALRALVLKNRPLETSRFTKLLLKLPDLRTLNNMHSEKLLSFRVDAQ
PG9 Ab binder – binders of HIV-1 gp120 antibody PG9, primary screen, biochemical, TR-FRET | HIV-1 gp120 / PG9 antibody interaction | TR-FRET gp120-PG9 antibody binding | inhibition, % at 6.7 µM | 360,000 compounds, 0.43% hits; in the data active means inhibition above about 8.5%
PG9 binder conf – binders of anti-gp120 antibody PG9, confirmation, biochemical, TR-FRET | inhibition, % at 6.7 µM | TR-FRET PG9 antibody binding | shares compounds with PG9 Ab binder | 1,500 compounds, 90% hits; in the data active means inhibition above about 9%
PGV04 counter – binders of control antibody PGV04, counter-screen for PG9 antibody binder project, biochemical, TR-FRET, distinct HIV envelope site; shares compounds with PG9 Ab binder; TR-FRET PGV04 antibody-gp120 binding; inhibition, % at 6.7 µM; 1,500 compounds, 95% hits; AID 651604, 2012; in the data active means inhibition above about 9.5%
* hit, by the source's call; i = inactive; . = no result given.

SMILES	NR2E3 ag-1	Neddylation inh	NR2E3 ag-2	NR1D1 modulator	PG9 Ab binder	PG9 binder conf	PGV04 counter
CCN1C(=C(C#N)C#N)C=Cc2cc(C)ccc21	-1.4	i	6.2	-3.3	22.8*	20.1*	31.4*
CCCC(=O)Nc1nc(C)c(C(C)=O)s1	-11.6	i	-0.6	-6.2	32.0*	36.4*	48.9*
COc1cccc2cc(C(=O)Nc3cccnc3N3CCOCC3)c(=O)oc12	24.8	i	-3.1	-4.8	9.7*	4.0	7.2
O=C(CCC(=O)OCC(=O)c1ccc(-c2ccccc2)cc1)Nc1cccc(Cl)c1	6.2	i	1.6	4.6	9.0*	.	.
CC(=O)Nc1ccc(C(=O)CSc2nnc3scc(-c4ccccc4)n23)cc1	-14.7	i	-214.9	4.0	-14.2	.	.
COc1cc2sc3ccc(-c4ccc(N(C)C)nc4)cc3c(=O)c2cc1OC	.	.	4.4	-18.2	0.8	.	.
COc1cccc2c1C(=O)c1c(O)c3c(c(O)c1C2=O)C[C@@](O)(C(=O)CO)C[C@@H]3O[C@H]1C[C@H](N)[C@H](O)[C@H](C)O1	-71.4	i	0.9	-2.7	-13.6	.	.
O=C(CN1C(=O)CCC1=O)NNc1ccc2ccccc2c1	31.4	i	-3.0	-2.6	-3.4	.	.
Fc1ccc(-n2nnc(-c3cccnc3)n2)cc1	-77.4	i	-2.0	4.5	0.4	.	.
CN(CC(=O)Nc1ccccc1Br)C(=O)CN1CCN(Cc2cccc(Cl)c2)CC1	29.0	i	.	-4.9	-1.4	.	.
CC(=O)c1cc(-c2ccccc2S(=O)(=O)NC(C)(C)C)c(=O)n2c1CCC2	.	.	.	-0.6	.	.	.
CCC(=O)OCC(=O)[C@@]1(OC(=O)CC)[C@@H](C)CC2C3CCC4=CC(=O)C=C[C@]4(C)[C@@]3(F)[C@@H](O)C[C@@]21C (some centres undefined)	.	.	.	-7.3	.	.	.
Cc1ccc(NC(=O)Cn2cc(C(=O)C3CC3)c3ccccc32)cc1	1.4	i	-0.2	0.6	10.4*	7.8	10.8*
COc1ccc(C2CCCN2C(=O)Nc2ccccc2)cc1OC (centres undefined)	-28.1	i	2.8	-0.3	12.9*	5.1	6.6
Cc1sc2ncnc(N3CCC(C(=O)Nc4nc(-c5cccs5)cs4)CC3)c2c1C	-5.1	i	2.5	6.5	0.2	.	.
COc1ccc(-c2nc3c(C)cc(Br)cn3c2CC2CCCCC2)cc1OC	-24.7	i	.	3.3	13.7*	22.4*	27.4*
CCOC(=O)c1ccc2c(c1)C1C=CCC1C(C(=O)O)N2 (centres undefined)	.	.	8.7	.	.	.	.
S=c1[nH]nc(-c2cccc(Br)c2)o1	-12.1	i	13.4	-6.4	27.4*	27.6*	39.2*
COc1cccc(S(=O)(=O)N(C)C[C@H]2OCc3cnnn3CCCC(=O)N([C@H](C)CO)C[C@@H]2C)c1	-2.7	i	.	-2.3	-0.6	.	.
CCOc1ccc(NC(=O)COC(=O)c2ccc3c(c2)OCCO3)cc1	20.7	i	1.4	3.9	53.9*	48.3*	60.1*
CC1=CC(=C(C#N)C#N)C=C(C)N1CCN1CCN(C(=O)Nc2cccc(Cl)c2)CC1	-14.9	i	11.9	14.6	11.8*	16.9*	25.8*
COc1ccc(OCc2cc(C(=O)N3CCC(c4ccccc4)CC3)no2)c(Cl)c1	-93.8	i	1.4	-0.7	-0.9	.	.
COc1cccc(OCc2nn3c(=O)c(-c4ccccc4)nnc3s2)c1	-32.9	i	.	17.7	12.3*	19.4*	34.5*
O=C1C(Nc2ccccc2)=C/C(=N/S(=O)(=O)c2cccs2)c2ccccc21	102.1*	i	6.0	.	.	.	.
Cc1ccccc1N1CCN(C(=O)CN2C(=O)CC(C)(C)S(=O)(=O)c3ccccc32)CC1	.	.	.	-3.3	.	.	.
SMILES	NR2E3 ag-1	Neddylation inh	NR2E3 ag-2	NR1D1 modulator	PG9 Ab binder	PG9 binder conf	PGV04 counter
COc1ccccc1C(=O)NC1CCCCN(Cc2cccc(F)c2)C1=O (centres undefined)	.	.	.	-10.9	.	.	.
O=C(Nc1cccnc1N1CCOCC1)c1cc2ccccc2oc1=O	-2.0	i	-0.4	-2.5	-2.2	.	.
Clc1ncnc2c1oc1ccccc12	-158.8	i	-2.0	-2.1	-0.5	.	.
Cc1nnc(NC(=O)c2ccc(-c3ccc(Cl)cc3)o2)s1	-2.5	i	-4.9	4.7	11.1*	12.7*	27.1*
COc1cc(OC)cc(C(=O)Nc2sc3c(c2C(N)=O)CCC3)c1	-51.9	i	2.9	13.4	50.1*	17.7*	31.2*
CC(=O)OC1CC(C)(C)N(OC(=O)c2ccc(N)cc2)C(C)(C)C1	-23.1	i	-1.1	-0.2	28.8*	31.6*	42.9*
CCc1nc2ccc(C(=O)N(C)Cc3ccco3)cn2c1N(CC)Cc1cccc(Br)c1	14.3	i	.	-4.4	-2.1	.	.
O=C(Nc1nccs1)c1ccc(-c2ccc(Cl)cc2)o1	-121.6	i	1.9	16.6	0.6	.	.
O=C(Nc1ccc(Br)cn1)c1cccc(C(=O)Nc2ccc(Br)cn2)c1	-86.4	i	0.6	21.8	12.1*	40.6*	55.0*
Cc1ccc2cc3cc(C(=O)NCCC(C)C)oc3nc2c1	-7.6	i	-0.9	9.0	-0.5	.	.
COc1ccc(-c2nc3c(C)cc(Br)cn3c2CC(C)(C)C)cc1OC	4.4	i	.	-2.8	22.2*	25.3*	39.6*
Cn1c(/C=C/c2ccc(Br)cc2)nc2ccccc2c1=O	-67.2	.	0.5	14.3	45.5*	14.9*	28.8*
O=C(Nc1ccc2ncccc2c1)c1cccc(Br)c1	-35.1	i	-3.4	-3.1	-0.6	.	.
Cc1ccccc1NC(=O)c1cc2ccccc2o1	-39.9	i	0.3	0.3	-0.3	.	.
CN1CCN(c2ccc3c(c2)Oc2ccccc2CN(Cc2cn(Cc4ccc(F)cc4)nn2)S3(=O)=O)CC1	.	.	.	1.0	.	.	.
Cn1nc(C2CC2)cc1NC(=O)C1(C)CCN1C(=O)c1ccccc1CCc1ccccc1 (centres undefined)	-11.1	i	.	3.6	0.6	.	.
CCOc1ccccc1-c1n[nH]c(=S)o1	-8.4	i	6.1	-3.2	10.6*	13.7*	19.2*
CCCCNC(=O)C1CCCN1C(=O)Nc1cc(C)cc(C)c1 (centres undefined)	.	.	.	-2.8	.	.	.
COc1ccc2c(c1)C(C)CC(C)(C)N2C(=O)CSc1ncn[nH]1 (centres undefined)	-23.5	i	3.7	-7.2	15.7*	10.9*	15.1*
COc1cc(CC(=O)Nc2sc3c(c2C(N)=O)CCCC3)cc(OC)c1OC	12.6	i	1.6	14.1	9.3*	16.9*	23.3*
